Experiments:
[1] = biological target: Glutamate NMDA receptor; Grin1/Grin2b (Rattus norvegicus, UniProt P35439+Q00960); assay: Antagonistic activity for suppression of membrane current response elicited by fixed concentration of glycine and glutamate in Xenopus oocyte expressing N-methyl-D-aspartate glutamate receptor 1/2B; type: functional
Method in brief: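 Xenopus oocytes expressing cloned NR1A/NR2B, superfused with frog's Ringer (10 mM HEPES, 115 mM NaCl, 0.9 mM CaCl2, 1 mM KCl, pH 7.2) containing 1 μM glycine plus 100 μM glutamate, with increasing antagonist. Washes of 4–6 min between stimulations. IC50 from five-point concentration-inhibition curves, sigmoidal fit, assuming competitive inhibition. Mean (SE) of ≥3 experiments.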

[2] = biological target: Glutamate receptor ionotropic, NMDA 1 (Rattus norvegicus, UniProt P35439); assay: Displacement of [3H]-5-7 dichlorokynurenic acid ([3H]- DCKA) from N-methyl-D-aspartate glutamate receptor glycine site of rat brain membrane homogenate; type: tissue-based
Method in brief: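 Rat brain membranes kept at -80 °C, thawed, washed in HEPES-KOH 50 mM pH 7.5. About 0.1 mg protein incubated 30 min at 4 °C with 20 nM [3H]-DCKA and increasing probe; nonspecific binding with 1 mM glycine. Filtration, then scintillation counting. Logistic fit; Ki by Cheng-Prusoff (KD 35 nM). Mean (SE) of ≥3 experiments.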

Chain of Glutamate NMDA receptor; Grin1/Grin2b (Q00960 whole entry, other chains not shown, the tested form may be a part): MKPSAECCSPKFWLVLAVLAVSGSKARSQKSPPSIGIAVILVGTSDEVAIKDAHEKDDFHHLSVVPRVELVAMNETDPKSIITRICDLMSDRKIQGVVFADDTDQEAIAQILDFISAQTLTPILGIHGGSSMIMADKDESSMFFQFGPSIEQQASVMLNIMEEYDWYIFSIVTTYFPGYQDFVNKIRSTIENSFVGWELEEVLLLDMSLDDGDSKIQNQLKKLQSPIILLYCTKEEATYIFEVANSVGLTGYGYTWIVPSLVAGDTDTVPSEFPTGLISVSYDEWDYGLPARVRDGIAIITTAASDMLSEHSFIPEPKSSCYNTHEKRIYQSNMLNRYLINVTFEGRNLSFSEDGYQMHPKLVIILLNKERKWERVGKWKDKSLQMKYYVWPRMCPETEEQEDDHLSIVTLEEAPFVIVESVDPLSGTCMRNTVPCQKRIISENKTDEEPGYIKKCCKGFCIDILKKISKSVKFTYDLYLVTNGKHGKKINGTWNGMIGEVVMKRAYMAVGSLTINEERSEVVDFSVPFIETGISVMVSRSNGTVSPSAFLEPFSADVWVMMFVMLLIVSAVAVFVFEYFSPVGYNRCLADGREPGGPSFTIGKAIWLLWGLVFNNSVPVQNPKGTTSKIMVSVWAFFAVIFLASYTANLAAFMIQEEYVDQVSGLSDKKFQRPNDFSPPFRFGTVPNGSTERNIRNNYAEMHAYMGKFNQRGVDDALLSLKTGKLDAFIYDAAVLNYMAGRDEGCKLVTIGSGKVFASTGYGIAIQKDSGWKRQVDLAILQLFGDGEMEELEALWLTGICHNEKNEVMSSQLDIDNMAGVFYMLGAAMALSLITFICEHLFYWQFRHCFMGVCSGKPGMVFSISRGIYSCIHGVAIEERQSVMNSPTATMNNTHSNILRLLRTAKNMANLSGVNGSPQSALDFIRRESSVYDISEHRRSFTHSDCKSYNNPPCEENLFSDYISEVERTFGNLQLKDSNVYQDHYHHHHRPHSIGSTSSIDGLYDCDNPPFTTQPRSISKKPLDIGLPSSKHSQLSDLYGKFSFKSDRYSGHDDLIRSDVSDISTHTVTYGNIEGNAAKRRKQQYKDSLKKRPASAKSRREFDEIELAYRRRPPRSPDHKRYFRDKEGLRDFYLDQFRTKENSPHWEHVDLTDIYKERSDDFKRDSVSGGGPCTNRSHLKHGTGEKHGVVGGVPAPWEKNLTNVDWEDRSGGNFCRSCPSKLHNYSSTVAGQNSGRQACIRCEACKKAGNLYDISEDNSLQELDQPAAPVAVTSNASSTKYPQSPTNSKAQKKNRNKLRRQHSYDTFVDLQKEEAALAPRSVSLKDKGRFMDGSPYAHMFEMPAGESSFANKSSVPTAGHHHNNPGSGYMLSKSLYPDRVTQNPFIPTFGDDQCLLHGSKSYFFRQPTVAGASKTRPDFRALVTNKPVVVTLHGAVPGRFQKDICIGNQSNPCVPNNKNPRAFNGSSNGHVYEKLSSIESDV

| SMILES | IC50 [1] | Ki [2] |
| --- | --- | --- |
| O=C(CCl)Nc1ccc2c(O)c(-c3cccc(Oc4ccccc4)c3)c(=O)[nH]c2c1 | 38000 nM | 278 nM |
| O=c1[nH]c2cc(N=C=S)ccc2c(O)c1-c1cccc(Oc2ccccc2)c1 | 24000 nM | 64.3 nM |
| O=c1[nH]c2cc(Cl)ccc2c(O)c1-c1cccc(Oc2ccccc2)c1 | 18 nM | 14 nM |
| O=C(Oc1c(-c2cccc(Oc3ccccc3)c2)c(=O)[nH]c2cc(Cl)ccc12)c1ccc(S(=O)(=O)F)cc1 | 2410 nM | 24.2 nM |
| O=C(CCl)Nc1c(-c2cccc(Oc3ccccc3)c2)c(=O)[nH]c2cc(Cl)ccc12 | > 100000 nM | 216 nM |
| O=C(CCl)Nc1ccc2c(OC(=O)CCl)c(-c3cccc(Oc4ccccc4)c3)c(=O)[nH]c2c1 | 63000 nM | 427 nM |
| O=C(CCl)Nc1cccc(Oc2cccc(-c3c(O)nc4cc(Cl)ccc4c3O)c2)c1 | 39 nM | 13.8 nM |
| N#[N+]c1ccc2c(O)c(-c3cccc(Oc4ccccc4)c3)c(O)nc2c1 | – | > 1000 nM |
| O=C(CCl)Nc1cccc(-c2c(O)c3ccc(Cl)cc3[nH]c2=O)c1 | 155 nM | 42 nM |
| O=c1[nH]c2cc(Cl)ccc2c(O)c1-c1cccc(NCCS(=O)(=O)F)c1 | 335 nM | 24 nM |
| O=c1[nH]c2cc(Cl)ccc2c(O)c1-c1cccc(N=C=S)c1 | 200 nM | 47.6 nM |
| O=C(CCl)Nc1ccccc1Oc1cccc(-c2c(O)nc3cc(Cl)ccc3c2O)c1 | 24 nM | 7.1 nM |
| O=c1[nH]c2cc(Cl)ccc2c(O)c1-c1cccc(Oc2ccccc2NCCS(=O)(=O)F)c1 | 32 nM | 26.8 nM |

Reference: ChEMBL document CHEMBL1132451, “Evaluation and biological properties of reactive ligands for the mapping of the glycine site on the N-methyl-D-aspartate (NMDA) receptor” (J Med Chem, 1999)
